Experimental data taken from ChEMBL document CHEMBL5058577, “EUbOPEN Chemogenomics Library 2 (Multiplex)” (2022).

Test system: U2OS
Experiment: Multiplex assay against U2OS
Assay type: toxicity, cell-based
Details: human
Procedure, shortened: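 At seeding, live cells were stained with Hoechst33342, BioTracker Green Microtubule Cytoskeleton Dye, MitoTracker Red and Annexin V Alexa Fluor 680. After compound addition they were imaged on a CQ1 microscope at 37°C and 5% CO2, and CellPathfinder machine-learning gating sorted them into Hoechst high-intensity objects or normal cells, with normal cells further split into healthy, pyknosed or fragmented nuclei and pyknosed cells into mitotic or apoptotic. Tubulin, mitochondrial-mass and membrane-permeability phenotypes are given as per cents of cells with healthy nuclei.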

[1] = 12 h, 1 µM, compound concentration 1 uM, replicate 1
[2] = 12 h, 1 µM, compound concentration 1 uM, replicate 2
[3] = 12 h, 10 µM, compound concentration 10 uM, replicate 1
[4] = 12 h, 10 µM, compound concentration 10 uM, replicate 2
[5] = 24 h, 1 µM, compound concentration 1 uM, replicate 1
[6] = 24 h, 1 µM, compound concentration 1 uM, replicate 2
[7] = 24 h, 10 µM, compound concentration 10 uM, replicate 1
[8] = 24 h, 10 µM, compound concentration 10 uM, replicate 2
[9] = 48 h, 1 µM, compound concentration 1 uM, replicate 1
[10] = 48 h, 1 µM, compound concentration 1 uM, replicate 2
[11] = 48 h, 10 µM, compound concentration 10 uM, replicate 1
[12] = 48 h, 10 µM, compound concentration 10 uM, replicate 2

CN1CCN2c3ncccc3Cc3ccccc3C2C1 (stereo not drawn) [MIRTAZAPINE]
Population Apoptotic (%) [1]: 82% | Population Fragmented Nuclei (%) [1]: 21% | Population Healthy Nuclei (%) [1]: 67% | Population Hoechst High Intensity Objects (%) [1]: 1% | Population Membrane Permeable-Phenotype (%) [1]: 3% | Population Mitochondria Different-Phenotype (%) [1]: 1% | Population Mitotic Cells (%) [1]: 17% | Population Normal (%) [1]: 99% | Population Pyknosed Nuclei (%) [1]: 11% | Population Tubulin-Different-Phenotype (%) [1]: 2% | Total Cell Count [1]: 301 | Population Apoptotic (%) [2]: 100% | Population Healthy Nuclei (%) [2]: 72% | Population Membrane Permeable-Phenotype (%) [2]: 5% | Population Mitochondria Different-Phenotype (%) [2]: 6% | Population Mitotic Cells (%) [2]: 0% | Population Normal (%) [2]: 98% | Population Pyknosed Nuclei (%) [2]: 6% | Population Tubulin-Different-Phenotype (%) [2]: 3% | Total Cell Count [2]: 81 | Population Apoptotic (%) [3]: 73% | Population Fragmented Nuclei (%) [3]: 19% | Population Healthy Nuclei (%) [3]: 71% | Population Hoechst High Intensity Objects (%) [3]: 3% | Population Membrane Permeable-Phenotype (%) [3]: 6% | Population Mitochondria Different-Phenotype (%) [3]: 5% | Population Mitotic Cells (%) [3]: 26% | Population Normal (%) [3]: 96% | Population Pyknosed Nuclei (%) [3]: 8% | Population Tubulin-Different-Phenotype (%) [3]: 6% | Total Cell Count [3]: 266 | Population Apoptotic (%) [4]: 66% | Population Fragmented Nuclei (%) [4]: 13% | Population Healthy Nuclei (%) [4]: 82% | Population Membrane Permeable-Phenotype (%) [4]: 3% | Population Mitochondria Different-Phenotype (%) [4]: 4% | Population Mitotic Cells (%) [4]: 33% | Population Pyknosed Nuclei (%) [4]: 3% | Population Tubulin-Different-Phenotype (%) [4]: 0% | Total Cell Count [4]: 83 | Population Apoptotic (%) [5]: 85% | Population Fragmented Nuclei (%) [5]: 15% | Population Healthy Nuclei (%) [5]: 76% | Population Hoechst High Intensity Objects (%) [5]: 2% | Population Membrane Permeable-Phenotype (%) [5]: 5% | Population Mitochondria Different-Phenotype (%) [5]: 3% | Population Mitotic Cells (%) [5]: 14% | Population Normal (%) [5]: 97% | Population Pyknosed Nuclei (%) [5]: 8% | Population Tubulin-Different-Phenotype (%) [5]: 2% | Total Cell Count [5]: 340 | Population Apoptotic (%) [6]: 100% | Population Fragmented Nuclei (%) [6]: 26% | Population Healthy Nuclei (%) [6]: 63% | Population Hoechst High Intensity Objects (%) [6]: 3% | Population Membrane Permeable-Phenotype (%) [6]: 3% | Population Mitotic Cells (%) [6]: 0% | Population Normal (%) [6]: 96% | Population Pyknosed Nuclei (%) [6]: 10% | Population Tubulin-Different-Phenotype (%) [6]: 4% | Total Cell Count [6]: 99 | Population Apoptotic (%) [7]: 89% | Population Fragmented Nuclei (%) [7]: 18% | Population Healthy Nuclei (%) [7]: 71% | Population Hoechst High Intensity Objects (%) [7]: 2% | Population Membrane Permeable-Phenotype (%) [7]: 4% | Population Mitochondria Different-Phenotype (%) [7]: 2% | Population Mitotic Cells (%) [7]: 10% | Population Normal (%) [7]: 97% | Population Pyknosed Nuclei (%) [7]: 9% | Population Tubulin-Different-Phenotype (%) [7]: 0% | Total Cell Count [7]: 314 | Population Apoptotic (%) [8]: 83% | Population Fragmented Nuclei (%) [8]: 9% | Population Healthy Nuclei (%) [8]: 85% | Population Hoechst High Intensity Objects (%) [8]: 0% | Population Membrane Permeable-Phenotype (%) [8]: 5% | Population Mitotic Cells (%) [8]: 16% | Population Normal (%) [8]: 99% | Population Pyknosed Nuclei (%) [8]: 5% | Population Tubulin-Different-Phenotype (%) [8]: 5% | Total Cell Count [8]: 108 | Population Apoptotic (%) [9]: 83% | Population Fragmented Nuclei (%) [9]: 12% | Population Healthy Nuclei (%) [9]: 76% | Population Hoechst High Intensity Objects (%) [9]: 2% | Population Membrane Permeable-Phenotype (%) [9]: 4% | Population Mitochondria Different-Phenotype (%) [9]: 2% | Population Mitotic Cells (%) [9]: 16% | Population Normal (%) [9]: 97% | Population Pyknosed Nuclei (%) [9]: 10% | Population Tubulin-Different-Phenotype (%) [9]: 3% | Total Cell Count [9]: 479 | Population Apoptotic (%) [10]: 92% | Population Fragmented Nuclei (%) [10]: 20% | Population Healthy Nuclei (%) [10]: 68% | Population Hoechst High Intensity Objects (%) [10]: 4% | Population Membrane Permeable-Phenotype (%) [10]: 8% | Population Mitochondria Different-Phenotype (%) [10]: 4% | Population Mitotic Cells (%) [10]: 7% | Population Normal (%) [10]: 95% | Population Pyknosed Nuclei (%) [10]: 11% | Population Tubulin-Different-Phenotype (%) [10]: 1% | Total Cell Count [10]: 132 | Population Apoptotic (%) [11]: 95% | Population Fragmented Nuclei (%) [11]: 15% | Population Healthy Nuclei (%) [11]: 75% | Population Hoechst High Intensity Objects (%) [11]: 2% | Population Membrane Permeable-Phenotype (%) [11]: 7% | Population Mitochondria Different-Phenotype (%) [11]: 4% | Population Mitotic Cells (%) [11]: 5% | Population Normal (%) [11]: 97% | Population Pyknosed Nuclei (%) [11]: 9% | Population Tubulin-Different-Phenotype (%) [11]: 5% | Total Cell Count [11]: 435 | Population Apoptotic (%) [12]: 100% | Population Fragmented Nuclei (%) [12]: 12% | Population Healthy Nuclei (%) [12]: 78% | Population Membrane Permeable-Phenotype (%) [12]: 3% | Population Mitochondria Different-Phenotype (%) [12]: 3% | Population Mitotic Cells (%) [12]: 0% | Population Tubulin-Different-Phenotype (%) [12]: 3% | Total Cell Count [12]: 170
